Experimental data reported in ChEMBL document CHEMBL1130259, “Nonsymmetrically substituted cyclic urea HIV protease inhibitors” (J Med Chem, 1997).

Key:
[1] = molecular target: Human immunodeficiency virus type 1 protease (Human immunodeficiency virus 1) (UniProt Q72874)
[2] = molecular target: Human immunodeficiency virus type 1 protease (Human immunodeficiency virus 1, UniProt Q72874); test: Affinity against HIV protease
[3] = Partition coefficient (logP) (HPLC); assay type: physicochemical; conditions: octanol/water
Canis lupus familiaris = organism: Canis lupus familiaris; test: Clearance of compound in dog plasma
[4] = Apparent volume of distribution of compound in dog plasma; assay type: ADME, organism-based, Canis lupus familiaris; conditions: read-out: Vss
Method in brief: (§1)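 Female Beagle dogs given a 5.0 mg/kg intravenous dose. Formulation was 10.0 mg/mL in PEG400/water/EtOH (60/30/10), dosed at 0.5 mL/kg. Compound levels were measured in plasma by a method validated over 0.10–50.0 μg/mL.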

[5] = Maximum concentration in dog plasma; assay type: ADME, organism-based, Canis lupus familiaris
Method in brief: (§2)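 Female Beagle dogs received either 10.0 mg/kg orally (three dogs; 10.0 mg/mL, 1.0 mL/kg) or 5.0 mg/kg intravenously (same formulation, 0.5 mL/kg). Vehicle was PEG400/water/EtOH (60/30/10). Plasma concentrations were assayed by a method validated over 0.10–50.0 μg/mL.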

[6] = Half life determined by administering intravenously in dog; assay type: ADME, organism-based, Canis lupus familiaris; conditions: in vivo, iv
Method in brief: as §1

[7] = Maximum concentration (10 mg/kg, orally) in plasma of dogs; assay type: ADME, organism-based, Canis lupus familiaris; design: dose 10 mg/kg, route oral; conditions: dog, po
Method in brief: (§3)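 Three female Beagle dogs were dosed orally at 10.0 mg/kg. The compound was given at 10.0 mg/mL in PEG400/water/EtOH (60/30/10) at 1.0 mL/kg. Plasma drug was quantified by a method validated in dog plasma over 0.10–50.0 μg/mL.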

[8] = Half life (10 mg/kg, orally) […] in dog plasma; assay type: ADME, organism-based, Canis lupus familiaris
Method in brief: as §3

[9] = Clearance (5 mg/kg, intravenously) in dog plasma; conditions: iv
[10] = Apparent volume of distribution of compound (5 mg/kg, intravenously) in dogs; conditions: dog, in vivo, iv, read-out: Vss
[11] = Oral bioavailability in dog (dose 10 mg/kg); assay type: ADME, organism-based, Canis lupus familiaris; conditions: in vivo
Method in brief: as §2

[12] = Half life (5 mg/kg, intravenously) determined by administering intravenously in dogs; conditions: dog, in vivo, iv
[13] = Maximum concentration (10 mg/kg, perorally) in plasma of dogs; assay type: ADME, organism-based, Canis lupus familiaris; design: dose 10 mg/kg, route oral; conditions: dog, po
Method in brief: as §3

[14] = Half life (10 mg/kg, perorally) […] in dogs; assay type: ADME, organism-based, Canis lupus familiaris; conditions: dog, in vivo
Method in brief: as §3

[15] = Clearance of compound (5 mg/kg, intravenously), in dog plasma; assay type: ADME, organism-based, Canis lupus familiaris; conditions: iv
Method in brief: as §1

[16] = Apparent volume of distribution of compound (5 mg/kg, intravenously) in dogs; assay type: ADME, organism-based, Canis lupus familiaris; conditions: dog, in vivo, iv, read-out: Vss
Method in brief: as §1

[17] = Half life (5 mg/kg, intravenously) determined by administering intravenously in dogs; assay type: ADME, organism-based, Canis lupus familiaris; conditions: dog, in vivo, iv
Method in brief: as §1

[18] = Half life determined by administering intravenously in dog plasma; assay type: ADME, organism-based, Canis lupus familiaris; conditions: iv
Method in brief: as §1

[19] = Clearance of compound in dog plasma; assay type: ADME, organism-based, Canis lupus familiaris
Method in brief: as §1

[20] = Maximum concentration (5 mg/kg, intravenously) in plasma of dogs; assay type: ADME, organism-based, Canis lupus familiaris; design: dose 5 mg/kg, route intravenous; conditions: dog, iv
Method in brief: as §1

Structure (SMILES) | IC90 [1] [nM] | Ki [2] [nM] | logP [3] | other results
CC(C)CN(C[C@@H](O)[C@H](Cc1ccccc1)NC(=O)O[C@H]1CCOC1)S(=O)(=O)c1ccc(N)cc1 | 46 |  |  | 
COc1cc(CN2C(=O)N(Cc3cccc(C(=O)Nc4ccccn4)c3)[C@H](Cc3ccccc3)[C@H](O)[C@@H](O)[C@H]2Cc2ccccc2)cc(OC)c1 | 129 | 0.86 | 5.2 | 
COc1cccc(CN2C(=O)N(Cc3cccc(C(=O)Nc4cccc(C)n4)c3)[C@H](Cc3ccccc3)[C@H](O)[C@@H](O)[C@H]2Cc2ccccc2)c1 | 42.7 | 0.053 | 5.54 | 
Cc1ccc(NC(=O)c2cccc(CN3C(=O)N(Cc4cccc(C(=O)Nc5ccc(C)cn5)c4)[C@H](Cc4ccccc4)[C@H](O)[C@@H](O)[C@H]3Cc3ccccc3)c2)nc1 | 3.1 |  |  | clearance (Canis lupus familiaris): 66.7 mL/min/kg; Vd [4]: 4.5 L/kg; Cmax [5]: 100 ng/mL; half-life [6]: 1 h
COc1cc(CN2C(=O)N(Cc3cccc(C(=O)Nc4cnccn4)c3)[C@H](Cc3ccccc3)[C@H](O)[C@@H](O)[C@H]2Cc2ccccc2)cc(OC)c1 | 743 | 2.51 | 4.84 | 
N#CCNC(=O)c1cccc(CN2C(=O)N(Cc3cccc(C(=O)NCC(=O)O)c3)[C@H](Cc3ccccc3)[C@H](O)[C@@H](O)[C@H]2Cc2ccccc2)c1 | 741 | 0.024 | 2.44 | 
Nc1cccc(CN2C(=O)N(Cc3cccc(N)c3)[C@H](Cc3ccccc3)[C@H](O)[C@@H](O)[C@H]2Cc2ccccc2)c1 [MOZENAVIR] |  | 0.31 | 3.17 | Cmax [7]: 6000 ng/mL; half-life [8]: 2.5 h; clearance [9]: 3.33 mL/min/kg; Vd [10]: 1.3 L/kg; bioavailability [11]: 79.2%; half-life [12]: 3.6 h
COc1cccc(CN2C(=O)N(Cc3cccc(C(=O)Nc4ccc(C)cn4)c3)[C@H](Cc3ccccc3)[C@H](O)[C@@H](O)[C@H]2Cc2ccccc2)c1 | 41.6 | 0.069 | 5.51 | 
Nc1cccc(CN2C(=O)N(Cc3cccc(C(=O)Nc4ncc[nH]4)c3)[C@H](Cc3ccccc3)[C@H](O)[C@@H](O)[C@H]2Cc2ccccc2)c1 | 26.2 | 0.012 | 3.39 | Cmax [13]: 900 ng/mL; half-life [14]: 10.3 h; clearance [15]: 8.33 mL/min/kg; Vd [16]: 4 L/kg; half-life [17]: 5.6 h; bioavailability [11]: 68%
O=C1N(Cc2ccc(CO)cc2)[C@H](Cc2ccccc2)[C@H](O)[C@@H](O)[C@@H](Cc2ccccc2)N1Cc1ccc(CO)cc1 [DMP-323] | 115 |  | 3.56 | 
COc1cccc(CN2C(=O)N(Cc3cccc(C(=O)Nc4cnccn4)c3)[C@H](Cc3ccccc3)[C@H](O)[C@@H](O)[C@H]2Cc2ccccc2)c1 | 91.2 | 0.038 | 4.75 | 
COc1cc(CN2C(=O)N(Cc3cccc(C(=O)Nc4cccc(C)n4)c3)[C@H](Cc3ccccc3)[C@H](O)[C@@H](O)[C@H]2Cc2ccccc2)cc(OC)c1 | 282 | 0.7 | 5.69 | 
O=C(Nc1cnccn1)c1cccc(CN2C(=O)N(Cc3cccc(C(=O)Nc4cnccn4)c3)[C@H](Cc3ccccc3)[C@H](O)[C@@H](O)[C@H]2Cc2ccccc2)c1 | 3.5 |  |  | Vd [4]: 3 L/kg; Cmax [5]: 400 ng/mL; half-life [18]: 0.8 h; clearance [19]: 46.7 mL/min/kg
O=C(Nc1ccccn1)c1cccc(CN2C(=O)N(Cc3cccc([N+](=O)[O-])c3)[C@H](Cc3ccccc3)[C@H](O)[C@@H](O)[C@H]2Cc2ccccc2)c1 | 97.5 | 0.096 | 5.05 | 
CC(C)c1nc(CN(C)C(=O)N[C@H](C(=O)N[C@@H](Cc2ccccc2)C[C@H](O)[C@H](Cc2ccccc2)NC(=O)OCc2cncs2)C(C)C)cs1 | 76 |  |  | 
COc1cccc(CN2C(=O)N(Cc3cccc(C(=O)Nc4ccccn4)c3)[C@H](Cc3ccccc3)[C@H](O)[C@@H](O)[C@H]2Cc2ccccc2)c1 | 30 | 0.047 | 5.06 | 
O=C(Nc1ccccn1)c1cccc(CN2C(=O)N(Cc3cccc(C(=O)Nc4ccccn4)c3)[C@H](Cc3ccccc3)[C@H](O)[C@@H](O)[C@H]2Cc2ccccc2)c1 | 2.8 |  |  | Vd [4]: 10.3 L/kg; Cmax [5]: < 200 ng/mL; half-life [18]: 1.1 h; clearance [19]: 70 mL/min/kg
CC(C)(C)NC(=O)[C@@H]1CN(Cc2cccnc2)CCN1C[C@@H](O)C[C@@H](Cc1ccccc1)C(=O)N[C@H]1c2ccccc2C[C@H]1O | 50 |  |  | 
Nc1cccc(CN2C(=O)N(Cc3cccc(C(=O)Nc4nc5ccccc5[nH]4)c3)[C@H](Cc3ccccc3)[C@H](O)[C@@H](O)[C@H]2Cc2ccccc2)c1 | 13.2 | 0.023 | 4.95 | Cmax [20]: 5500 ng/mL; half-life [17]: 1.5 h; bioavailability [11]: 109%
Cc1ccc(NC(=O)c2cccc(CN3C(=O)N(Cc4cccc(N)c4)[C@H](Cc4ccccc4)[C@H](O)[C@@H](O)[C@H]3Cc3ccccc3)c2)nc1 | 16.5 | 0.075 | 4.47 | 
CC(C)(C)NC(=O)c1cccc(CN2C(=O)N(Cc3cccc(N)c3)[C@H](Cc3ccccc3)[C@H](O)[C@@H](O)[C@H]2Cc2ccccc2)c1 | 114 | 0.41 | 5.28 | 
CC(C)(C)NC(=O)[C@@H]1C[C@@H]2CCCC[C@@H]2CN1C[C@@H](O)[C@H](Cc1ccccc1)NC(=O)[C@H](CC(N)=O)NC(=O)c1ccc2ccccc2n1 | 10.4 |  |  | 
Nc1cccc(CN2C(=O)N(Cc3cccc(C(=O)Nc4cnccn4)c3)[C@H](Cc3ccccc3)[C@H](O)[C@@H](O)[C@H]2Cc2ccccc2)c1 | 20.2 | 0.016 | 3.77 | 
COc1cc(CN2C(=O)N(Cc3cccc(C(=O)Nc4ccc(C)cn4)c3)[C@H](Cc3ccccc3)[C@H](O)[C@@H](O)[C@H]2Cc2ccccc2)cc(OC)c1 | 282 | 1.9 | 5.59 | 
